Our source for the IC50 values is ChEMBL document CHEMBL1145688, “New sesquiterpene hydroquinones from a Taiwanese marine sponge Polyfibrospongia australis” (J Nat Prod, 1997).

Common to all, as to type: functional, cell-based
The subject of test [1] is P388. Put plainly: Cytotoxicity against mouse P388 cells after 3 days by MTT assay. Particulars: P388, 72 h. Summed up:
(§1)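 Modified MTT colorimetric assay. Cells seeded at 1000 cells/well and exposed to twofold serial dilutions of compound. Incubation ran 6 days for A-549 and 3 days for KB-16 and P-388. MTT (1 mg/mL) was then added for 5 h at 37 °C, formazan dissolved in DMSO, and absorbance read at 540 nm. IC50 is the concentration giving a 50% absorbance reduction versus untreated cells.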
(In general: Formazan colour is commonly taken as a measure of viable cells.)

A short description of test [2]: Cytotoxicity against human KB16 cells after 3 days by MTT assay. Particulars: KB16, 72 h. Summed up:
as §1

The subject of test [3] is A549. The test can be described thus: Cytotoxicity against human A549 cells after 6 days by MTT assay. Conditions: A549, 144 h. An outline of the steps: as §1

Converted amounts (≈) assume the structure as drawn. Some results are limits rather than exact numbers.

As usually defined, the IC50 is the point on the concentration scale where inhibition reaches its midpoint. In the case of `C=C1CCC[C@H]2[C@](C)(Cc3cc(C(=O)OC)cc(OC(C)=O)c3OC(C)=O)[C@@H](C)CC[C@]12C`, the 50% inhibitory concentration (IC50) in test [1] stood at 1.9 µg/mL (≈ 4.16 µM); in test [2], 1.8 µg/mL (≈ 3.94 µM); in test [3], 1.5 µg/mL (≈ 3.29 µM).
With `C=C1CCC[C@H]2[C@](CO)(Cc3cc(C(=O)OC)cc(OC)c3O)[C@@H](C)CC[C@]12C` [POLYFIBROSPONGOL B], the IC50 in test [1] turned out to be 1 µg/mL (≈ 2.48 µM); in test [2] it was 2 µg/mL (≈ 4.97 µM); in test [3] it was 1 µg/mL (≈ 2.48 µM).
`C=C1CCC[C@H]2[C@](C)(Cc3cc(C(=O)OC)cc(O)c3O)[C@@H](C)CC[C@]12C` [DICTYOCERATIN A]: the concentration for half-maximal inhibition (IC50) came out at 1.4 µg/mL (≈ 3.76 µM) in test [1], 1.4 µg/mL (≈ 3.76 µM) in test [2] and 0.7 µg/mL (≈ 1.88 µM) in test [3].
In the case of `C=C1CCC[C@H]2[C@](C)(Cc3cc(C(=O)OC)cc(OC)c3OC(C)=O)[C@@H](C)CC[C@]12C` [POLYFIBROSPONGOL A MONOACETATE], the IC50 in test [1] worked out at 3.4 µg/mL; in test [2], 2.1 µg/mL; in test [3] it was 3.1 µg/mL.
In the case of `C=C1CCC[C@H]2[C@](C)(CC3=C(O)C(=O)C=C(OC)C3=O)[C@@H](C)CC[C@]12C` [ILIMAQUINONE], the 50% inhibitory concentration (IC50) was 0.2 µg/mL (≈ 0.558 µM) in test [1], 0.7 µg/mL (≈ 1.95 µM) in test [2] and 0.4 µg/mL (≈ 1.12 µM) in test [3].
The matching figures for `C=C1CCC[C@H]2[C@](COC(C)=O)(Cc3cc(C(=O)OC)cc(OC)c3OC(C)=O)[C@@H](C)CC[C@]12C` [POLYFIBROSPONGOL B DIACETATE]: more than 50 µg/mL, more than 50 µg/mL and more than 50 µg/mL.
In the case of `C=C1CCC[C@H]2[C@](C)(Cc3cc(C(=O)OC)cc(OC)c3O)[C@@H](C)CC[C@]12C` [POLYFIBROSPONGOL A], the IC50 in test [1] stood at 0.7 µg/mL (≈ 1.81 µM); in test [2] it was 1.4 µg/mL (≈ 3.62 µM); in test [3], 0.6 µg/mL (≈ 1.55 µM).
